Assay outcomes: PubChem BioAssay, Sanford-Burnham Center for Chemical Genomics
Hits are enriched below; roughly 2.4% of the tested compounds scored in any of these assays.
DNMT1 block: human DNMT1 methyltransferase inhibitors, primary screen, biochemical, molecular beacon, fluorescence, HinP1I cleavage, uHTS. DNA (cytosine-5)-methyltransferase 1 (Homo sapiens), P26358. inhibition (reported as % activation of signal), % at 10 µM. actives 0.83% (n = 360,000). AID 588458, 2011; in the data active = inhibition above about 50%
STEP block: STEP phosphatase inhibitors, primary screen, biochemical, fluorescence intensity, uHTS; Tyrosine-protein phosphatase non-receptor type 5 (Homo sapiens), P54829; actives 0.25% (n = 360,000); recombinant STEP, OMFP fluorogenic substrate; AID 588621, 2011; inhibition, % at 20 µM;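 active = inhibition at 20 µM, scaled per plate between control wells, above about 37%, limit read from the data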;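 note: 0% = DMSO with enzyme and substrate and 100% = substrate only without enzyme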
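System: isolated STEP enzyme; schedule: 20 min enzyme reaction at room temperature, protected from light; medium: Bis-Tris buffer pH 6.0, 2.5 mM DTT, 0.005% Tween 20; signal: fluorescence, 480/540 nm; dosing: single compound dose of 20 µM, 1% DMSO final; also added: OMFP substrate, 25 µM final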
NadD inh: inhibitors of S. aureus NadD, primary screen, biochemical, colorimetric, uHTS. Nicotinate-nucleotide adenylyltransferase NadD (Staphylococcus aureus N315). purified NadD enzyme, colorimetric absorbance read-out. inhibition, % at 20 µM. actives 0.78% (n = 360,000). AID 602399, 2012; in the data active = inhibition above about 26%
Scp1 inh: Scp-1 phosphatase inhibitors, primary screen, biochemical, colorimetric, uHTS; actives 0.88% (n = 340,000); inhibition, % at 20 µM; Recombinant Scp1, phosphopeptide, malachite green phosphate absorbance;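 active = inhibition above about 50% at 20 µM, limit read from the data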;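 note: plate controls were DMSO wells with enzyme for no effect and wells lacking enzyme for full effect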
Target sequence (Q9GZU7 76-261 limits assumed): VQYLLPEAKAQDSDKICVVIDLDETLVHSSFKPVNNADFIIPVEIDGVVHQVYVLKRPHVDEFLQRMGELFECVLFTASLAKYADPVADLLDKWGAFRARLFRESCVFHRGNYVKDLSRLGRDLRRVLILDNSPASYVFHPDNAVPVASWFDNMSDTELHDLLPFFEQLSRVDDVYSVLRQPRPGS
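assay system = SCP-1 phosphatase catalytic domain, residues 76-261 | buffer or medium = 50 mM Tris acetate pH 5.5, 0.005% Tween-20, 10 mM MgCl2 | incubation = enzyme reaction 45 min at room temperature, colour 5 min, stabilisation 30 min | signal = Phosphate-binding colour reagent, absorbance read at 630 nm | measure = % inhibition at 20 µM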
LMPTP block: LMPTP phosphatase inhibitors, primary screen, biochemical, fluorescence intensity, uHTS. AID 651560, 2012. actives 0.22% (n = 360,000). inhibition, % at 20 µM. recombinant LMPTP-A, OMFP fluorogenic substrate;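 active = compounds that cut the enzyme signal by at least half of the control window in the single-dose screen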;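 note: plate controls were DMSO wells with enzyme plus substrate for no effect and substrate without enzyme for full effect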
Target sequence (P24666 whole entry, looked up): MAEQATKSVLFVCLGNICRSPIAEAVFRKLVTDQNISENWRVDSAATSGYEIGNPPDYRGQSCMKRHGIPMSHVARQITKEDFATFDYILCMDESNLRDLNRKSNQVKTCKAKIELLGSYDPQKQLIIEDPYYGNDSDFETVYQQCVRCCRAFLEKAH
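Test system: LMPTP-A phosphatase enzyme. Amount: LMPTP-A at 0.625 nM final in the reaction. Reagent: OMFP substrate, 400 µM final. Times: 50 min at room temperature. Signal: endpoint fluorescence intensity from OMFP dephosphorylation. Read-out basis: % inhibition. Benchmarks: no-enzyme and uninhibited controls.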
SUMO1 PPI mod: modulators of SUMO1 protein-protein interactions, primary screen, biochemical, uHTS; AID 602429, 2012; inhibition, % at 20 µM; Small ubiquitin-related modifier 1 (Homo sapiens), P63165; SUMO1 binding to a labelled peptide, TR-FRET, 1 h; actives 0.33% (n = 360,000); in the data active = inhibition above about 37%
Target sequence (P63165 whole entry, looked up): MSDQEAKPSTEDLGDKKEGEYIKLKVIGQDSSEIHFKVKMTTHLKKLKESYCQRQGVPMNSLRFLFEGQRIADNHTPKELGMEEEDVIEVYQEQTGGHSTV
NadD conf: inhibitors of S. aureus NadD, confirmation, biochemical, colorimetric, single concentration; purified S. aureus NadD, colorimetric enzyme assay; inhibition, % at 20 µM; shares compounds with NadD inh; actives 13% (n = 2,000); in the data active = inhibition mostly above about 42%, no sharp cut-off; inactive = mostly below about 42%
* = called active by the depositor; x = not tested or not shown.

SMILES	DNMT1 block	STEP block	NadD inh	Scp1 inh	LMPTP block	SUMO1 PPI mod	NadD conf
CC(C)(C)n1nc2c(c1NC(=O)c1ccc(S(=O)(=O)N3CCCC3)cc1)CSC2	-4.2	2.0	31.2*	-4.5	-0.6	3.7	47.7*
O=C(COc1cccc(Cl)c1)Nc1nc(-c2ccc(S(=O)(=O)N3CCOCC3)cc2)cs1	-3.4	2.5	31.6*	-19.6	2.5	1.3	6.9
Cc1ccccc1C(=O)N=c1ccn(-c2nc3ccccc3nc2NS(=O)(=O)c2ccc(F)cc2)cc1	0.4	2.3	30.4*	24.9	0.4	-12.7	55.8*
O=C(CSC(=S)N1CCN(c2ccccc2)CC1)Nc1nc(-c2ccccc2)c(-c2ccccc2)o1	32.3	10.9	35.2*	-0.8	0.8	0.2	2.3
COc1ccc(CN2CCN(c3nc4ccccc4s3)CC2)cc1	0.6	-2.0	-12.4	-5.9	-0.6	-2.4	x
Nc1nonc1-n1nnc(C(=O)N/N=C/C=C/c2ccccc2)c1CSC1=NCCS1	-13.6	2.9	32.1*	-3.3	2.3	-24.2	25.7
COc1ccccc1C(CNC(=O)C1CCN(C(=O)Nc2ccccc2)CC1)N1CCCC1 (stereo unspecified)	0.5	-0.3	-5.3	-2.0	-0.1	2.2	x
N#Cc1c(N)c(C#N)c(-c2ccc(O)cc2)c2c1CCCC2	-5.8	-5.1	-0.7	-15.0	0.7	5.5	x
O=C1CCCC2=C1C(c1ccco1)Nc1ccc(C(=O)c3ccccc3)cc1N2 (stereo unspecified)	25.3	10.9	35.3*	5.6	15.1	24.1	2.0
Cc1nc2c3cc(F)ccc3n(Cc3ccc(F)cc3)c2s1	-10.4	0.9	3.7	1.2	3.2	1.1	x
CC1(C)CC(NCCN2CCN(C3=CC(=C(C#N)C#N)CC(C)(C)C3)CC2)=CC(=C(C#N)C#N)C1	-14.8	0.9	3.9	5.0	2.3	-3.8	x
CCCc1cc(C(=O)Nc2cccc(-c3nn[nH]n3)c2)sc1C	1.0	-2.0	3.9	x	-3.9	22.1	x
O=C(NC(=S)Nn1cnc2c(cnn2-c2ccccc2)c1=O)c1ccc(Oc2ccccc2)cc1	1.7	-0.4	42.0*	-13.1	-1.2	0.5	5.1
CCCCCCOc1ccc(N2C(=O)CC(SC(=NCC)NCC)C2=O)cc1 (stereo unspecified)	13.9	0.3	0.3	-0.7	0.6	1.4	x
O=C1NC(=O)C(c2ccccc2)(C2CCCC2)N1 (stereo unspecified)	0.8	-1.3	1.0	1.8	0.8	-3.1	x
O=[N+]([O-])c1ccc(N/N=C/c2sc(N3CCOCC3)nc2-c2ccccc2)c(S(=O)(=O)Nc2ccccc2Cl)c1	-1.4	1.5	74.8*	0.3	10.0	-21.8	6.1
CC1(C)CC(=NNC(=O)c2n[nH]c3c2CCC3)CC(C)(C)N1	6.0	-1.3	1.1	1.2	-1.5	-0.8	x
O=c1c2sc3nc(N4CCOCC4)c4c(c3c2ncn1C(c1ccccc1)c1ccccc1)CCCC4	3.0	-2.0	32.2*	3.5	1.4	-30.7	1.4
COCCn1c(SCC(=O)Nc2ccc3c(c2)OCCO3)nnc1-c1c[nH]c2ccccc12	-1.6	-1.6	-2.1	44.7	-0.5	1.1	x
CN1C(=O)c2cccc3c(Cl)ccc(c23)C1=O	20.2	-3.9	1.1	-6.3	0.2	-14.3	x
O=C(O)COc1ccc(/C=N/NC(=O)c2ccc(-c3csc(Nc4ccc(Cl)cc4)n3)cc2)cc1	-65.9	93.4*	71.4*	100.0*	92.0*	120.6*	9.3
CCCCn1c(NC(=O)c2ccccc2)c(C#N)c2nc3ccccc3nc21	76.3*	1.8	32.9*	-5.2	16.1	42.2*	42.7
C[C@H](O)[C@@H]1C(=O)N2CCc3c([nH]c4ccccc34)[C@@H]2C[C@@H]1N(C)S(=O)(=O)c1ccccc1	-1.2	1.5	2.6	x	1.2	-3.5	x
Cc1ccc(Cl)cc1Nc1nc(-c2sc(NC(=O)C(C)(C)C)nc2C)cs1	-38.1	0.8	33.6*	14.5	1.5	104.3*	7.4
CCOP(=O)(OCC)C(O)c1cc(OC)c(OC)c(OC)c1 (stereo unspecified)	12.2	-0.3	-2.7	-7.3	-0.2	-0.1	x
SMILES	DNMT1 block	STEP block	NadD inh	Scp1 inh	LMPTP block	SUMO1 PPI mod	NadD conf
O=C(COC(=O)/C=C/c1ccccc1Cl)NCCNC(=O)COC(=O)/C=C/c1ccccc1Cl	2.5	1.8	2.6	-10.7	-1.1	0.7	x
O=C(C[n+]1cccc2ccccc21)c1ccc(Br)cc1	10.4	-11.2	0.3	8.9	1.2	13.2	x
Cc1cc(-c2csc(NC(=O)c3cc4ccccc4o3)n2)c(C)n1C	-0.4	-0.1	36.2*	-4.7	2.1	5.9	8.5
Oc1ccc(C[C@@H](CN2CCCC2CN2C(=S)NC[C@@H]2Cc2ccccc2)N2C[C@H](Cc3ccccc3)N(CC3CCCCC3)C2=S)cc1 (stereo partly specified)	x	x	43.9*	x	2.5	2.5	12.6
O=C(N[C@@H](Cc1ccccc1)C(=O)OCc1ccccc1)c1nc[nH]c1C(=O)N1CCN(c2ccccc2)CC1	-16.0	0.3	30.5*	0.6	1.3	0.2	15.6
Cc1ccc(C)c(-n2cc[nH]c2=S)c1	6.2	0.4	-0.2	-2.7	-2.5	1.4	x
O=C(O)c1nc(-c2ccccc2)c(C(=O)NC2CC2)[nH]1	-1.0	2.4	-3.3	x	-1.6	-2.0	x
Clc1ccc(-c2ccc(/C=N/Nc3nncc(-c4ccccc4)n3)o2)cc1	4.5	-0.3	37.9*	0.0	0.8	-1.8	12.9
C=CCn1c(NS(=O)(=O)c2ccccc2)c(S(=O)(=O)c2ccc(C)cc2)c2nc3ccccc3nc21	-3.5	-7.0	-1.5	-7.6	2.9	32.0	x
C/C(=N\NC(=S)Nc1ccc(C)cc1)c1cccc(N)c1	-8.1	1.2	26.8*	9.2	-1.9	11.2	17.4
CCc1nnc(NCC(=O)N2CCc3ccccc32)s1	-19.5	-1.5	44.8*	3.8	1.6	14.4	45.7
Cc1ccc2ccccc2[n+]1CCCS(=O)(=O)[O-]	4.4	0.2	-0.2	18.0	0.3	-9.5	x
